Reference: ChEMBL document CHEMBL5046217, “Discovery of New Imidazo[2,1-b]thiazole Derivatives as Potent Pan-RAF Inhibitors with Promising In Vitro and In Vivo Anti-melanoma Activity” (J Med Chem, 2021)

Assays:
[1] = target: Tyrosine-protein kinase ABL1 (Homo sapiens, UniProt P00519); assay: Inhibition of ABL1 (unknown origin) incubated for 1 hr by qPCR analysis
UACC-62 [2] = assay: Antiproliferative activity against human UACC-62 cells assessed as total growth inhibition measured after 48 hrs by SRB assay; settings: UACC-62, 48 h
NSCLC [3] = assay: cells; settings: Homo sapiens, 48 h, read-out: INH
M14 = assay: Antiproliferative activity against human M14 cells assessed as cell growth inhibition measured after 48 hrs by SRB assay; settings: M14, 48 h
[4] = Cytotoxicity against human L132 cells assessed as cell growth inhibition incubated for 48 hrs by MTT assay; assay type: toxicity, cell-based
[5] = system: Panel CNS (Carcinoma cell lines); assay: Antiproliferative activity against human Panel CNS (Carcinoma cell lines) assessed as cell growth inhibition measured after 48 hrs by SRB assay
SK-MEL-28 [6] = assay: Antiproliferative activity against human SK-MEL-28 cells assessed as cell growth inhibition measured after 48 hrs by SRB assay; settings: SK-MEL-28, 48 h
[7] = system: Panel colon (Carcinoma cell lines); assay: Antiproliferative activity against human Panel colon (Carcinoma cell lines) assessed as cell growth inhibition measured after 48 hrs by SRB assay
[8] = system: Panel prostate (Carcinoma cell lines); assay: Antiproliferative activity against human Panel prostate (Carcinoma cell lines) assessed as cell growth inhibition measured after 48 hrs by SRB assay
[9] = system: Panel ovarian (Carcinoma cell lines); assay: Antiproliferative activity against human Panel ovarian (Carcinoma cell lines) assessed as cell growth inhibition measured after 48 hrs by SRB assay
NSCLC [10] = assay: Antiproliferative activity against human NSCLC cell line assessed as cell growth inhibition measured after 48 hrs by SRB assay
SK-MEL-28 [11] = assay: Antiproliferative activity against human SK-MEL-28 cells assessed as total growth inhibition measured after 48 hrs by SRB assay; settings: SK-MEL-28, 48 h
[12] = target: Mitogen-activated protein kinase 8 (Homo sapiens, UniProt P45983); assay: Inhibition of MAPK8 (unknown origin) incubated for 1 hr by qPCR analysis
Sequence of Mitogen-activated protein kinase 8 (P45983 whole entry): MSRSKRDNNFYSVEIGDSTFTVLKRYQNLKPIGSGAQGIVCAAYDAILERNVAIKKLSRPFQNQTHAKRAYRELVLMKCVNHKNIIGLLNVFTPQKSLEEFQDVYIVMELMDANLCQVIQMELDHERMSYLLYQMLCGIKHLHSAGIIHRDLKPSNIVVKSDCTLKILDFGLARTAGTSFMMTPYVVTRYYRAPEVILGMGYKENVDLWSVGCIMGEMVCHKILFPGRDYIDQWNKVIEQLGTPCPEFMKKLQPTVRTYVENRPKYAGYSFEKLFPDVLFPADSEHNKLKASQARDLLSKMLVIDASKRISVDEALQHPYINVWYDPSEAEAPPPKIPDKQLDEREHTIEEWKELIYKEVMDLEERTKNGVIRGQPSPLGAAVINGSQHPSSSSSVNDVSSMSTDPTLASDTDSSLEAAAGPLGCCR
In short: (§1)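 Competition binding assay. Kinases were either T7-phage-tagged (grown in an E. coli BL21-derived host) or expressed in HEK-293 cells and DNA-tagged. […] Bound kinase was eluted with non-biotinylated ligand and quantified by qPCR.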

[13] = system: Panel renal (Carcinoma cell lines); assay: Antiproliferative activity against human Panel renal (Carcinoma cell lines) assessed as cell growth inhibition measured after 48 hrs by SRB assay
LOX IMVI = assay: Antiproliferative activity against human LOX IMVI cells assessed as total growth inhibition measured after 48 hrs by SRB assay
in vitro = settings: human, BJ cells and Malme-3M cells
UACC-257 = assay: Antiproliferative activity against human UACC-257 cells assessed as total growth inhibition measured after 48 hrs by SRB assay; settings: UACC-257, 48 h
[14] = target: Homeodomain-interacting protein kinase 1 (Homo sapiens, UniProt Q86Z02); assay: Inhibition of HIPK1 (unknown origin) incubated for 1 hr by qPCR analysis; in short: as §1
Sequence of Homeodomain-interacting protein kinase 1 (Q86Z02 whole entry): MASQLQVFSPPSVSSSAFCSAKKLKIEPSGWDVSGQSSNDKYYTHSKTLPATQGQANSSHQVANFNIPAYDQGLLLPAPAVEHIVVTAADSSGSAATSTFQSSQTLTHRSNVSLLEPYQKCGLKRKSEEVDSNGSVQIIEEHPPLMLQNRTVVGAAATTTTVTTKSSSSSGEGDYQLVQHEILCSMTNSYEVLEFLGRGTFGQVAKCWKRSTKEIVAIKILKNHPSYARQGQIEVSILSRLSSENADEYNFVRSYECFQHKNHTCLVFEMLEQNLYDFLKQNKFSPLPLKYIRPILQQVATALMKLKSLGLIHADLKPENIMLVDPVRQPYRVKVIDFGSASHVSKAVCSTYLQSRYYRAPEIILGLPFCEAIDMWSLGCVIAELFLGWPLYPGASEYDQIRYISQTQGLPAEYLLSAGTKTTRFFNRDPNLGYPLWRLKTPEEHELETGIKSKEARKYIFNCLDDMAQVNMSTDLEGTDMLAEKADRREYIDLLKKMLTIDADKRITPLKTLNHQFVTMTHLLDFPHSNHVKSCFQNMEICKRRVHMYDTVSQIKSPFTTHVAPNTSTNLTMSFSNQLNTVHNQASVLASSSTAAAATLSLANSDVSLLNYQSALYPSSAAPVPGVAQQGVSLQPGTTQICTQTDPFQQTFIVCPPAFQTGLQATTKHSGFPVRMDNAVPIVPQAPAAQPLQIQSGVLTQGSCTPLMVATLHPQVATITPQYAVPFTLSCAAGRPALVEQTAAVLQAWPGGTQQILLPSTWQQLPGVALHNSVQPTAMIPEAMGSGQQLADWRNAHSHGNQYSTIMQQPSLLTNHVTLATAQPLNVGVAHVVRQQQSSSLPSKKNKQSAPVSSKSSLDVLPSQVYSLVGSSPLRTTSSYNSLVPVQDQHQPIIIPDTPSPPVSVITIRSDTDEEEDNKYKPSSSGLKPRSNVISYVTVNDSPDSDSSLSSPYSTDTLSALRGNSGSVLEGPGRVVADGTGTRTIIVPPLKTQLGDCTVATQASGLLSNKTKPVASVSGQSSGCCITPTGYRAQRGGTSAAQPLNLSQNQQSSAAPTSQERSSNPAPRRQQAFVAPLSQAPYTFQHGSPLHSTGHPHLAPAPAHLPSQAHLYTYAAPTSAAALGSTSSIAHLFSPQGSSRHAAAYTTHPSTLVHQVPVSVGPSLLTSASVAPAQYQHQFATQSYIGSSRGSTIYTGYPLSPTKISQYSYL

UACC-62 [15] = assay: Antiproliferative activity against human UACC-62 cells assessed as cell growth inhibition measured after 48 hrs by SRB assay; settings: UACC-62, 48 h
[16] = target: Serine/threonine-protein kinase B-raf (Homo sapiens, UniProt P15056, V600E); assay: Inhibition of human BRAF V600E mutant using myelin basic protein as substrate in presence of [gamma-33P]ATP incubated for 40 mins by scintillation counting method
Sequence of Serine/threonine-protein kinase B-raf (Homo sapiens, UniProt P15056, V600E) (P15056 2-766 V600E limits assumed): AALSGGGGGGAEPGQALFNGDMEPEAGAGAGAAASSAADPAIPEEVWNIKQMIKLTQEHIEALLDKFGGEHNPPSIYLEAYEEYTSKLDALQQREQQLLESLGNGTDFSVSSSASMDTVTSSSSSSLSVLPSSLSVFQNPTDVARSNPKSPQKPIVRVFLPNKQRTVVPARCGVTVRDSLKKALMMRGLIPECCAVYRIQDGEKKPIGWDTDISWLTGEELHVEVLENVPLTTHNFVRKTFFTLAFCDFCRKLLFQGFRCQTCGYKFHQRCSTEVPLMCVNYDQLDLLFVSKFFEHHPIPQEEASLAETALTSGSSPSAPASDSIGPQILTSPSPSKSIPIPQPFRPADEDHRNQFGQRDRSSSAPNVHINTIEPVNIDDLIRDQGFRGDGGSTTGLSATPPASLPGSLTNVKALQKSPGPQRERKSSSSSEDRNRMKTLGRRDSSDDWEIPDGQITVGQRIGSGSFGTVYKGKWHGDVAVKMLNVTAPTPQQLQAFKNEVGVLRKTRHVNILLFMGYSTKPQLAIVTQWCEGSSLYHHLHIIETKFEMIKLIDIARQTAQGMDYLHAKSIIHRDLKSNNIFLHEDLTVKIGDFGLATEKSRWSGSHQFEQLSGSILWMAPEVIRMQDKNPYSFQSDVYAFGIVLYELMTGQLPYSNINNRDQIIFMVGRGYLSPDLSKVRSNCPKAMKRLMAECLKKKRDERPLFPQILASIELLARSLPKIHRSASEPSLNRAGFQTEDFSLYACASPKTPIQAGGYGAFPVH
In short: (§2)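 Radiometric kinase assay run at Reaction Biology. Kinase (5−10 mU) in 25 mM Tris pH 7.5, 0.02 mM EGTA, 10 mM magnesium acetate with 0.66 mg/mL myelin basic protein and [γ-33P]ATP at 1 μM ATP. Reaction started with Mg-ATP and run 40 min at room temperature, then stopped with 3% phosphoric acid. Spotted on P30 filtermat, washed, scintillation counted.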

SK-MEL-5 = assay: Antiproliferative activity against human SK-MEL-5 cells assessed as total growth inhibition measured after 48 hrs by SRB assay; settings: SK-MEL-5, 48 h
[17] = target: Mitogen-activated protein kinase kinase kinase 20 (Homo sapiens, UniProt Q9NYL2); assay: Inhibition of ZAK (unknown origin) incubated for 1 hr by qPCR analysis; in short: as §1
Sequence of Mitogen-activated protein kinase kinase kinase 20 (Q9NYL2 whole entry): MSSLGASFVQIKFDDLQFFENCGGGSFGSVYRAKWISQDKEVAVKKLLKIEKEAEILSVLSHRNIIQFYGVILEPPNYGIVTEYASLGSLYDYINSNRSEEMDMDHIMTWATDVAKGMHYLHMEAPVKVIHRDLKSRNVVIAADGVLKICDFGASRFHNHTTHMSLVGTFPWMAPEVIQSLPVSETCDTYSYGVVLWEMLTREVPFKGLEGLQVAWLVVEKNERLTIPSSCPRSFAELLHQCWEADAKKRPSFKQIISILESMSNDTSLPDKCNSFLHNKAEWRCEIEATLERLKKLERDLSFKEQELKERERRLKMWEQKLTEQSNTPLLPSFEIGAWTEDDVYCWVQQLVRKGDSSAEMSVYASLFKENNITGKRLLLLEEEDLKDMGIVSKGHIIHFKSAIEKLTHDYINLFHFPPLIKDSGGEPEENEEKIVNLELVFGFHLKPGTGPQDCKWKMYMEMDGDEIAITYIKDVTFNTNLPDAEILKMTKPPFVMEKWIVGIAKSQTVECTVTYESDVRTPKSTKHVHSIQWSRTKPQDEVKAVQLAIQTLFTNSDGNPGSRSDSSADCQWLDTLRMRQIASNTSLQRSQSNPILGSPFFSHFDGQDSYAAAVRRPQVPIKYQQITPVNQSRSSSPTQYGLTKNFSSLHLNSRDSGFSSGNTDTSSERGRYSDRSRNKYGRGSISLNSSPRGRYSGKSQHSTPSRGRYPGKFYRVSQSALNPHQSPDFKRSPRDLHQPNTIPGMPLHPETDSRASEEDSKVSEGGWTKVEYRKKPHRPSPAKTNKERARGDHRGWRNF

[18] = target: Serine/threonine-protein kinase B-raf (Homo sapiens, UniProt P15056); assay: Inhibition of human wild type BRAF using myelin basic protein as substrate in presence of [gamma-33P]ATP incubated for 40 mins by scintillation counting method; in short: as §2
Sequence of Serine/threonine-protein kinase B-raf (Homo sapiens, UniProt P15056) (P15056 whole entry): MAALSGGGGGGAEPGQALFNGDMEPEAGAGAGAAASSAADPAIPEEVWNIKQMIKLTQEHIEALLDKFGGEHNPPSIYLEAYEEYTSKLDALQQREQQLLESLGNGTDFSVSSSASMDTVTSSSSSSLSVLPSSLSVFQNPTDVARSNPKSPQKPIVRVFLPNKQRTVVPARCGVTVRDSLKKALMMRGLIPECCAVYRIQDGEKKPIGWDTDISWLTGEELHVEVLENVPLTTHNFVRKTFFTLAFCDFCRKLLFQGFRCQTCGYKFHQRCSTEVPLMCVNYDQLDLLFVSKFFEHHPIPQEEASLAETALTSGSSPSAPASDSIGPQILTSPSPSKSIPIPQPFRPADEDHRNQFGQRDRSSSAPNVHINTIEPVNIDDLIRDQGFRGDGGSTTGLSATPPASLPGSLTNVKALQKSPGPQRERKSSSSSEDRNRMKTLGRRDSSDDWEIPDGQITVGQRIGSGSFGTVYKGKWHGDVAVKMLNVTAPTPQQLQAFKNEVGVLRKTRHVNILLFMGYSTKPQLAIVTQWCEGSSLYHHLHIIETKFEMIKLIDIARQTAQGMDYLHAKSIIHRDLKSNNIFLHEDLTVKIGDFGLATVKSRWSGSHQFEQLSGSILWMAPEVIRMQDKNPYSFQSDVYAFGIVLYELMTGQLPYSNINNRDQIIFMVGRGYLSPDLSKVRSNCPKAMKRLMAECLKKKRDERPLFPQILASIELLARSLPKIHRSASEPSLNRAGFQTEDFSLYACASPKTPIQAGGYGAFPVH

MDA-MB-435 = assay: Antiproliferative activity against human MDA-MB-435 cells assessed as total growth inhibition measured after 48 hrs by SRB assay; settings: MDA-MB-435, 48 h
[19] = system: Panel leukemia (Carcinoma cell lines); assay: Antiproliferative activity against human Panel leukemia (Carcinoma cell lines) assessed as cell growth inhibition measured after 48 hrs by SRB assay
[20] = target: Mitogen-activated protein kinase 11 (Homo sapiens, UniProt Q15759); assay: Inhibition of MAPK11 (unknown origin) incubated for 1 hr by qPCR analysis; in short: as §1
[21] = target: Mitogen-activated protein kinase 14 (Homo sapiens, UniProt Q16539); assay: Inhibition of MAPK14 (unknown origin) incubated for 1 hr by qPCR analysis; in short: as §1

Sequence of Tyrosine-protein kinase ABL1 (P00519 whole entry): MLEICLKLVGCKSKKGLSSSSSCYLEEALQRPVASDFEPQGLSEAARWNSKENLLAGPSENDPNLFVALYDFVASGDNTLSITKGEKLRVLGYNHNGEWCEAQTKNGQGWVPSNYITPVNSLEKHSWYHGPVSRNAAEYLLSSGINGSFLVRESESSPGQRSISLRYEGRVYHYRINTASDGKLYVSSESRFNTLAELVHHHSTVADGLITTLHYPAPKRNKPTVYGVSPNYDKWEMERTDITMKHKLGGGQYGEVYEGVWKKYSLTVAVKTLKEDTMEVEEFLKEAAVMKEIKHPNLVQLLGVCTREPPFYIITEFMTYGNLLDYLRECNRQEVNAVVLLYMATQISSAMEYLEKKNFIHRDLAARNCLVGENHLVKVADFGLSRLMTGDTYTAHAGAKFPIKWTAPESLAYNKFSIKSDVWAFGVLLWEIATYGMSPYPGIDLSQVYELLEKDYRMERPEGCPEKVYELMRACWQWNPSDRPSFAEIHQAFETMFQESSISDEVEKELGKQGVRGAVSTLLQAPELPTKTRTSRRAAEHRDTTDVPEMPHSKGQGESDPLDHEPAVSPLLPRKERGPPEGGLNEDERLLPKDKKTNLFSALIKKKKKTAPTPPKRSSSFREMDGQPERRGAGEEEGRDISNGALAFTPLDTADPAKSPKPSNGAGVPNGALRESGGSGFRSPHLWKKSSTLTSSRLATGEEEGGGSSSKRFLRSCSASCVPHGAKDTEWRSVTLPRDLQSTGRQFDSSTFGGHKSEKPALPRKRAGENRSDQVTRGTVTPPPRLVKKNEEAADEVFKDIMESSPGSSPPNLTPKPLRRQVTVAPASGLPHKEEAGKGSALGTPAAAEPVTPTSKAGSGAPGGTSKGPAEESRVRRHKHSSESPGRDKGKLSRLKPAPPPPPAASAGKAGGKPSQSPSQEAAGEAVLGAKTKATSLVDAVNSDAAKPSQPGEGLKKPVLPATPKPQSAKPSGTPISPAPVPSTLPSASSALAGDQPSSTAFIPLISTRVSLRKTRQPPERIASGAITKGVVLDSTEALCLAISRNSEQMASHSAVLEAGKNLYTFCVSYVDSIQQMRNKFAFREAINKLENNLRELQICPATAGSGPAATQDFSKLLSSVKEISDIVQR

IC50 [1]: 13600 nM
IC50 [5]: 3190 nM
IC50 (SK-MEL-28 [6]): 2290 nM
IC50 [7]: 3020 nM
IC50 [8]: 2380 nM
IC50 [9]: 2970 nM
IC50 [12]: 1870 nM
IC50 [13]: 2930 nM
IC50 [14]: 4880 nM
IC50 [16]: 0.98 nM
IC50 [17]: 10300 nM
IC50 [18]: 4.2 nM
IC50 [19]: 2040 nM
IC50 [20]: 980 nM
IC50 [21]: 1780 nM
Compound: O=S(=O)(NCCCNc1nccc(-c2c(-c3cccc(O)c3)nc3sccn23)n1)c1cccc(F)c1
TGI (UACC-62 [2]): 2730 nM
inhibition at 10 µM (NSCLC [3]): 83.1%
IC50 (M14): 2540 nM
IC50 at 48 h [4]: 56300 nM
IC50 (NSCLC [10]): 2550 nM
TGI (SK-MEL-28 [11]): 6860 nM
TGI (LOX IMVI): 5820 nM
selectivity ratio (in vitro): 17.4
TGI (UACC-257): > 100000 nM
IC50 (UACC-62 [15]): 750 nM
TGI (SK-MEL-5): 2280 nM
TGI (MDA-MB-435): 6510 nM
